Measured values reported in ChEMBL document CHEMBL1938284, “Synthesis and biological activity of novel organoselenium derivatives targeting multiple kinases and capable of inhibiting cancer progression to metastases” (Eur J Med Chem, 2012).
Active and inactive are the calls of the source. No cut-off for these calls is given here.

Tests used:
[1] = molecular target: T1, Aurora kinase A (Homo sapiens) (UniProt O14965); assay: Inhibition of Aurora A at 1 uM
T1 sequence (whole entry): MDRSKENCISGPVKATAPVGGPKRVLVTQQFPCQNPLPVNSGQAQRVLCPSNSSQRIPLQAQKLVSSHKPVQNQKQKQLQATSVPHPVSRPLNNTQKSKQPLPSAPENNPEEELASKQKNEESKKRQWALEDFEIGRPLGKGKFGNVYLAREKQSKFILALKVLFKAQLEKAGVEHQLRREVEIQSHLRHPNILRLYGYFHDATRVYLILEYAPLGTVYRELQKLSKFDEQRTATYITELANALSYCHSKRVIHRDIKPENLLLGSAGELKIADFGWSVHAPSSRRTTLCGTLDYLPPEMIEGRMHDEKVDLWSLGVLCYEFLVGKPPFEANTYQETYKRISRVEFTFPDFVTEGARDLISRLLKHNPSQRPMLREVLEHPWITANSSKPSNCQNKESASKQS

[2] = molecular target: Aurora kinase B (Homo sapiens) (UniProt Q96GD4); assay: Inhibition of Aurora B at 1 uM
Chain of Aurora kinase B (Homo sapiens) (Q96GD4 whole entry): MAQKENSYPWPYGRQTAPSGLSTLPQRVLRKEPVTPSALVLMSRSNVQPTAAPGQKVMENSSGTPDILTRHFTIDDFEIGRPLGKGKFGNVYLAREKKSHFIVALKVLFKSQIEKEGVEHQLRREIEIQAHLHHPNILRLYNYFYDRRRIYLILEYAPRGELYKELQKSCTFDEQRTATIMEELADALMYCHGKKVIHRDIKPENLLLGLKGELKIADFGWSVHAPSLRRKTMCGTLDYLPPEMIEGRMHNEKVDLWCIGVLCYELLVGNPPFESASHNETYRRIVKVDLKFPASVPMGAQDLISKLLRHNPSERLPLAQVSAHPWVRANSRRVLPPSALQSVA

[3] = molecular target: Insulin receptor (Homo sapiens) (UniProt P06213); assay: Inhibition of INSR at 1 uM
Chain of Insulin receptor (Homo sapiens) (P06213 28-758 limits assumed): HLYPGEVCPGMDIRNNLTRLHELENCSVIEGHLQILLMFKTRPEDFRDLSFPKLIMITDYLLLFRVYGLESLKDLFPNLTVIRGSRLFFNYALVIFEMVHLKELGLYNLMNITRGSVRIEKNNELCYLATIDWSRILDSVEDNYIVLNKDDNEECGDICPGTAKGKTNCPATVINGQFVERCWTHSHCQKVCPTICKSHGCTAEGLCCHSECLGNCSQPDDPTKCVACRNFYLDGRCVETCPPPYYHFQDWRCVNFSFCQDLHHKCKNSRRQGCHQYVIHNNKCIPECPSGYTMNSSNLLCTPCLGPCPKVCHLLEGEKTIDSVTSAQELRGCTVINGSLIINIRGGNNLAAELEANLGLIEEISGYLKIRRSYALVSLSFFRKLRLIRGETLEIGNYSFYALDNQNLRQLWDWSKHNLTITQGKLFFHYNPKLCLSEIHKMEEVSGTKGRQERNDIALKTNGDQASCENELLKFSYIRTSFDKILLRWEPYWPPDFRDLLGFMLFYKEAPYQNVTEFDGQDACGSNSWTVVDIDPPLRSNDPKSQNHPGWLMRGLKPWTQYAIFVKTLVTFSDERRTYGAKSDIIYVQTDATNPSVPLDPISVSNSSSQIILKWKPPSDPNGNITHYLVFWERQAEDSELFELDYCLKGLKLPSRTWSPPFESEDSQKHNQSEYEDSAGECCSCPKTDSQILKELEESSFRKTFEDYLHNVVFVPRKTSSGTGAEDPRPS
Chain of Insulin receptor (Homo sapiens) (P06213 763-1382 limits assumed): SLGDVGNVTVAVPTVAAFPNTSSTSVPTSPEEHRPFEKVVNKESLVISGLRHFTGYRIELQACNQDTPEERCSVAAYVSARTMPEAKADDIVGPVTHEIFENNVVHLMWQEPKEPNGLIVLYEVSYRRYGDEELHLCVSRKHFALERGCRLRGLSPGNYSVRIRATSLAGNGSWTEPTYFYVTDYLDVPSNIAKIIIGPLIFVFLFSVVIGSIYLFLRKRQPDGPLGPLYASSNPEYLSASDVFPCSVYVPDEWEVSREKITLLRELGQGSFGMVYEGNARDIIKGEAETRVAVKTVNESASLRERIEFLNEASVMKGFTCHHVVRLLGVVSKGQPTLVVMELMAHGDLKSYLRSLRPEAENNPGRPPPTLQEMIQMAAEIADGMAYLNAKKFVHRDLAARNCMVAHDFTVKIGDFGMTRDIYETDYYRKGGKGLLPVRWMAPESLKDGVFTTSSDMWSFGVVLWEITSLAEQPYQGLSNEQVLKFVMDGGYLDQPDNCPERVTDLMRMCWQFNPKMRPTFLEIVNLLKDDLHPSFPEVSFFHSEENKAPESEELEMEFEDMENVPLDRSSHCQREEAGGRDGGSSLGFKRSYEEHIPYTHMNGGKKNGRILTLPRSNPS

[4] = Antiproliferative activity against human MDA231 cells after 72 hrs by MTT assay; type: functional, cell-based; conditions: MDA-MB-231, 72 h
In short: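 MTT read-out on MDA-231 cells. 1×10^3 exponentially growing cells seeded and incubated 24, 48 and 72 h. Medium replaced with 1 mg/mL MTT for 3–4 h at 37 °C.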

[5] = molecular target: T2, Mitogen-activated protein kinase 12 (Homo sapiens) (UniProt P53778); assay: Inhibition of p38-gamma at 1 uM
T2 sequence (whole entry): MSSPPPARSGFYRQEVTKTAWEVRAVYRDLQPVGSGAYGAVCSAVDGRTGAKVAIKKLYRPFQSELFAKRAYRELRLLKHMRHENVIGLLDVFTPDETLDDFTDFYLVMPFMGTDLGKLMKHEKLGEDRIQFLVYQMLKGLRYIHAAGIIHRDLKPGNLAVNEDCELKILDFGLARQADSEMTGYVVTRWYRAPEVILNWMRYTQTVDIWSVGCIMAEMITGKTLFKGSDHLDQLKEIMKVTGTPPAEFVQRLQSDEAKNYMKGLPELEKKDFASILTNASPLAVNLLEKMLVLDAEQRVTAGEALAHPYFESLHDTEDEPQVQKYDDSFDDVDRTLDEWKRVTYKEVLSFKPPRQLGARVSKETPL

[6] = molecular target: T3, Ephrin type-A receptor 1 (Homo sapiens) (UniProt P21709); assay: Inhibition of EPHA1 at 1 uM
T3 sequence (whole entry): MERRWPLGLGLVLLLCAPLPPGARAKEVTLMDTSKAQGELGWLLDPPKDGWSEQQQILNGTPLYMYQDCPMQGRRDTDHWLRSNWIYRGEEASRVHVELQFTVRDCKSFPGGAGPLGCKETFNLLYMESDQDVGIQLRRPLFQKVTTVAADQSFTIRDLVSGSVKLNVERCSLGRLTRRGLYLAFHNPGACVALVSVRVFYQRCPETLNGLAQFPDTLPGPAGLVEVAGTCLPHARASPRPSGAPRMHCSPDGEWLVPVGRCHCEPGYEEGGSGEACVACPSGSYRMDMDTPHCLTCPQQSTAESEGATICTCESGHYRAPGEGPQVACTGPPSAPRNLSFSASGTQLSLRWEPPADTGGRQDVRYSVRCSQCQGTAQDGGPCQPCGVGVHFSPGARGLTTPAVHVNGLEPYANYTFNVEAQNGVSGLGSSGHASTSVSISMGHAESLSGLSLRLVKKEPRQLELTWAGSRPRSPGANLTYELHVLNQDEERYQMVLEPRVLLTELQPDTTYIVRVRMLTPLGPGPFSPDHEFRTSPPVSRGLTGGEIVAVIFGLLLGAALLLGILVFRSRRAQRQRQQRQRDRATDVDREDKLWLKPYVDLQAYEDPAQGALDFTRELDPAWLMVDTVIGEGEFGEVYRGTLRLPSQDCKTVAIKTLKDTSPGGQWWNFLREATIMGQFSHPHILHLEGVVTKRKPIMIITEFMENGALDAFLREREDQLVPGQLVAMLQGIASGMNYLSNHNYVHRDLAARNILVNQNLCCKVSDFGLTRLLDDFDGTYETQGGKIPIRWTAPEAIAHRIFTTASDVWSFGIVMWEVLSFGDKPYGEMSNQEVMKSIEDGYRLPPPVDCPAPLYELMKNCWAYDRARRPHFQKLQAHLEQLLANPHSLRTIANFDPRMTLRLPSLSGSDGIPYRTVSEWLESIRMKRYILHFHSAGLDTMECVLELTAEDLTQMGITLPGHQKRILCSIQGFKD

[7] = molecular target: Epidermal growth factor receptor (Homo sapiens) (UniProt P00533); assay: Inhibition of EGFR at 1 uM
Chain of Epidermal growth factor receptor (Homo sapiens) (P00533 whole entry): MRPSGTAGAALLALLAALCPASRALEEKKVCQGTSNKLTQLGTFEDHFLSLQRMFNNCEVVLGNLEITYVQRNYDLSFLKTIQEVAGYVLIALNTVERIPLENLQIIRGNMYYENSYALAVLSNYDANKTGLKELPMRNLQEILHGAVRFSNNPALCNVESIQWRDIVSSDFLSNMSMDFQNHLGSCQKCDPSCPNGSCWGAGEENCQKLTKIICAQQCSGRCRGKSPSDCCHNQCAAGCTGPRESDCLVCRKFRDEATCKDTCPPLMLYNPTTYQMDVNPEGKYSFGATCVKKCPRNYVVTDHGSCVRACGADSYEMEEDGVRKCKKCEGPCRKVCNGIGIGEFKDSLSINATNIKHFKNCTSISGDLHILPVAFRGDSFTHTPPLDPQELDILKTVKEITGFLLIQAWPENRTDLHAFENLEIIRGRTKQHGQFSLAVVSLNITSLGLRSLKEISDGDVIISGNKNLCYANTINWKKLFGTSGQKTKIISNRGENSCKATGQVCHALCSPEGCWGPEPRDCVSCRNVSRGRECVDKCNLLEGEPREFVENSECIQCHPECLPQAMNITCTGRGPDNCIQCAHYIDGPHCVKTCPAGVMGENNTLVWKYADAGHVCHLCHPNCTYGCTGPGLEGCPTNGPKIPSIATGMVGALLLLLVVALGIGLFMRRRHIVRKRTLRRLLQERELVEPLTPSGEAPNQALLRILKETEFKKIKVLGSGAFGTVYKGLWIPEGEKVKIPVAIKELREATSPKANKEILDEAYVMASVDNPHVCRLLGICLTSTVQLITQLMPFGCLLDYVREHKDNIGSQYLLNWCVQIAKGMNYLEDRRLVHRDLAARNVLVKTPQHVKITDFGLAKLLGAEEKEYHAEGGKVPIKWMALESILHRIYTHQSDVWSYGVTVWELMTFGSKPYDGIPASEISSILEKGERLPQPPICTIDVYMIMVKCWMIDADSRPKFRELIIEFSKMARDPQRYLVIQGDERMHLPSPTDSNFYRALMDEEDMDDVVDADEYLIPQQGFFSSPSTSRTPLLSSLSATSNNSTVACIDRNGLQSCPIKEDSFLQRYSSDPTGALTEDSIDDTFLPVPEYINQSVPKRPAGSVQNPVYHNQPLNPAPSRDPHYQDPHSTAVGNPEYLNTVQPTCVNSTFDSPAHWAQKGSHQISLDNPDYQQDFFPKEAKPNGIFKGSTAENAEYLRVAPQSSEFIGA

[8] = molecular target: T4, Inhibitor of nuclear factor kappa-B kinase subunit epsilon (Homo sapiens) (UniProt Q14164); assay: Inhibition of IKKepsilon at 1 uM
T4 sequence (whole entry): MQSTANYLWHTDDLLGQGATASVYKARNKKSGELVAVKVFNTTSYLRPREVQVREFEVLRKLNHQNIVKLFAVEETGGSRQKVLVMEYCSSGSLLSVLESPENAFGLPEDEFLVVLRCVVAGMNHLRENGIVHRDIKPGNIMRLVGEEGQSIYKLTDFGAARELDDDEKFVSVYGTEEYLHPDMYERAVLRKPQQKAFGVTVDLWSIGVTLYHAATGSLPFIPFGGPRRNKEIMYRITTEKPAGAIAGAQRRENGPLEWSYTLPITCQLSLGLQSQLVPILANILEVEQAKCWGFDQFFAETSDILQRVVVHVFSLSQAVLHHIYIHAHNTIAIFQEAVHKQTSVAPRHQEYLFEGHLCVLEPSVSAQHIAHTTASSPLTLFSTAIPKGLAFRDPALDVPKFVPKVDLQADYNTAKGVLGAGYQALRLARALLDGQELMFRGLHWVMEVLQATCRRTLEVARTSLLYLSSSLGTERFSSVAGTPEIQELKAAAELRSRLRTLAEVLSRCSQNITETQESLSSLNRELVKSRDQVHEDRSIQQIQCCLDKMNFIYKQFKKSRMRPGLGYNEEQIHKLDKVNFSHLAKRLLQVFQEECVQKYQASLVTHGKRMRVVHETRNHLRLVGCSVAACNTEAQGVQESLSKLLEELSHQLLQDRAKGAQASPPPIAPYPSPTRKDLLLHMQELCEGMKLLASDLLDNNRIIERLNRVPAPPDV

[9] = molecular target: Fibroblast growth factor receptor 1 (Homo sapiens) (UniProt P11362); assay: Inhibition of FGFR1 at 1 uM
Chain of Fibroblast growth factor receptor 1 (Homo sapiens) (P11362 22-822 limits assumed): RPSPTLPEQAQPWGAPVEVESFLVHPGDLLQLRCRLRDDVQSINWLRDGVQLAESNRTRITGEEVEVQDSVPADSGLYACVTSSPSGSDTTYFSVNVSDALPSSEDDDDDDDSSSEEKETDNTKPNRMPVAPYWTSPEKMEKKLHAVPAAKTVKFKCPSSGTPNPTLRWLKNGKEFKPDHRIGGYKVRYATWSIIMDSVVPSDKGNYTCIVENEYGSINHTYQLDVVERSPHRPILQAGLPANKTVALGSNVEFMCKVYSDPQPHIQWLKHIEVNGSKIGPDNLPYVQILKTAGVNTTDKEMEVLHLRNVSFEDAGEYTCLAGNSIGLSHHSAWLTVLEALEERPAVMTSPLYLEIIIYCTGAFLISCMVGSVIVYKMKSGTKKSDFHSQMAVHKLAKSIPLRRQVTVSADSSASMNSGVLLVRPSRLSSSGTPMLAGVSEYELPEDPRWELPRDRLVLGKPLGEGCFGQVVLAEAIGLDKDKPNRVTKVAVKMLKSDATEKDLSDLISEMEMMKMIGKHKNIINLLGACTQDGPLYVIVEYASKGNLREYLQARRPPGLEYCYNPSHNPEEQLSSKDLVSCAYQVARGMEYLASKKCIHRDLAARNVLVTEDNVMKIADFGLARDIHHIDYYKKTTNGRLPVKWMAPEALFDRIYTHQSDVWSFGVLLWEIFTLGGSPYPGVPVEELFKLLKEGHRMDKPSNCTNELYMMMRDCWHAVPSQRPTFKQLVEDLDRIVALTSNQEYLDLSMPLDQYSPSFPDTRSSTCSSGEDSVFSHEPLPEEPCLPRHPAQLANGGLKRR

MDA-MB-231 = assay: Inhibition of free radical generation in human MDA231 cells by CM-H2DCFDA based fluorometric analysis; type: functional, cell-based

Row | SMILES | inhibition [1] [%] | inhibition [2] [%] | inhibition [3] [%] | IC50 [4] [µM] | inhibition [5] [%] | inhibition [6] [%] | inhibition [7] [%] | inhibition [8] [%] | inhibition [9] [%] | inhibition (MDA-MB-231)
1 | O=c1c2ccccc2[se]n1-c1ccccc1 [EBSELEN] | 0 | 0 | 0 | 42.3 | 0 | 0 | 0 | 0 | 0 | –
2 | CC(=O)OC[C@H]1O[C@@H](NC(=O)CCCn2[se]c3ccccc3c2=O)[C@H](OC(C)=O)[C@@H](OC(C)=O)[C@@H]1OC(C)=O | 0 | 0 | 0 | 18.9 | 0 | 0 | 0 | 0 | 0 | inactive
3 | O=C(CCCn1[se]c2ccccc2c1=O)N[C@@H]1O[C@H](CO)[C@@H](O)[C@H](O)[C@H]1O | 0 | 0 | 0 | 20.4 | 0 | 0 | 0 | 0 | 0 | inactive
4 | CC(=O)OC[C@H]1O[C@@H](O[C@H]2[C@H](OC(C)=O)[C@@H](OC(C)=O)[C@H](n3[se]c4ccccc4c3=O)O[C@@H]2COC(C)=O)[C@H](OC(C)=O)[C@@H](OC(C)=O)[C@H]1OC(C)=O | 0 | 0 | 0 | – | 0 | 0 | 0 | 0 | 0 | inactive
